Screens from PubChem BioAssay.
Shown are actives, neighbours in structure and some others; about 0.9% of the full set was active somewhere.
Tn6 DDE FP: inhibitors of Tn6 peptide binding to human fibrin DD(E). actives 0.21% (n = 370,000). P02675. Fibrin DD(E) TRITC-Tn6 fluorescence polarization displacement. inhibition, % at 8.3 µM. AID 720509;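 active = inhibition above a per-campaign cutoff: mean of compounds within control limits plus 3 SD, cut at about 15% in these data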;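 also: 0% = median of all compound wells on the plate and 100% = blocking peptide control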
Target sequence (P02675 whole entry, looked up): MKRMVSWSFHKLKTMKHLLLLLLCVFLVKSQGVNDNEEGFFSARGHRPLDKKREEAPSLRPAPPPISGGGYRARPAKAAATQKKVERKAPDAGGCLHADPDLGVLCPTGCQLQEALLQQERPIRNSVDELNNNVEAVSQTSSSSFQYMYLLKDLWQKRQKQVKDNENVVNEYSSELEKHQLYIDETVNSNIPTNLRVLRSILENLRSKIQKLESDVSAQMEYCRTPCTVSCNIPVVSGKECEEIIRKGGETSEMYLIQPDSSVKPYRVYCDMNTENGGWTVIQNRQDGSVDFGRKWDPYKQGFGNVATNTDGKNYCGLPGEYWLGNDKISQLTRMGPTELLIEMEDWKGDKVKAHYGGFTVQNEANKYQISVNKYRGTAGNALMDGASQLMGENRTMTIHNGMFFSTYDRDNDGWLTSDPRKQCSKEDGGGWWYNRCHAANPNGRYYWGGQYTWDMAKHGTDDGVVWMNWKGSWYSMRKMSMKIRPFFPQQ
DAGLB inhibitor: blocks human DAGLB lipase activity | Q8NCG7 | HEK293T DAGLB membrane lysate, EnzChek fluorogenic substrate | inhibition, % at 5.17 µM | actives 0.059% (n = 340,000); in the data active = inhibition above about 34%;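 also: 0% = enzyme with vehicle and 100% = wells lacking enzyme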
PolyA inh: yeast polyadenylation inhibition. S. cerevisiae SKY197-pL101 polyadenylation reporter, beta-gal luminescence; efflux-impaired pdr1/pdr3 knockout yeast; score 100 = 6 SD above DMSO. activity score, % at 12 µM. actives 0.02% (n = 300,000);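 active = lowest replicate activity score at least 50, where 100 means six control SD above control mean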;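 also: yeast exposed to compound for 9 h at 30 °C; higher score means more reporter readthrough which indicates perturbed polyadenylation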
SKN-1 inh: C. elegans SKN-1 inhibition; C. elegans VP596 Pgst-4::GFP/RFP ratio, acrylamide-induced, 24 h; inhibition, % at 21.8 µM; actives 0.49% (n = 360,000); AID 624304;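 active = interference check ratio from 0.5 to 1.5 plus GFP to RFP signal ratio inhibition reaching or exceeding a fixed threshold, cut at about 30% in these data, passing the limit was not always enough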
Tn7 DDE FP: disrupts Tn7 cyclic peptide binding to fibrin D-Dimer-E complex; P02675; FP displacement of FITC-Tn7 peptide from fibrin DD(E); 0% = median of compound wells per plate; inhibition, % at 8.3 µM; actives 0.13% (n = 370,000); AID 720508;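 active = inhibition above the mean of compounds falling within the control limits plus 3 SD of them, cut at about 14% in these data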;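 also: 0% = plate median of compound wells and 100% = 10 µM Aha-Tn7 peptide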
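Assay system: Human fibrin DD(E) protein | Medium: Tris buffer with calcium and detergent, pH 7.8 | Reagent: 0.1 µM fluorescent Tn7 | Compound dosing: Single point at 8.3 µM | Times: 10 min preincubation, 3 h with tracer, room temperature | Detection: Fluorescence polarization of the labelled Tn7 tracer | Controls: Aha-Tn7 high control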
MT1-MMP act inh: inhibitors of human MT1-MMP activation | P50281 | HT1080 RFP-PRO-GFP cells, GFP/RFP ratio fluorescence, overnight; percent of plate control window, DMSO zero | GFP/RFP ratio change, % at 20 µM | actives 0.061% (n = 360,000) | AID 651647;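 active = GFP/RFP ratio change of at least 30% with cell ATP level not reduced by more than half and red fluorescence within 50% of control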
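Assay system: RFP-PRO-GFP reporter HT1080 cells; read-out basis: GFP/RFP fluorescence ratio; benchmarks: DMSO wells and RFP-L50D-GFP cells; doses: 20 µM single dose, 1% DMSO; schedule: overnight cell settling, then overnight compound exposure, 37 °C, 5% CO2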
DAGLB confirm: DAGLB (human) inhibition, confirmation screen; shares compounds with DAGLB inhibitor; HEK293T DAGLB membrane lysate, EnzChek fluorogenic substrate; inhibition, % at 5.17 µM; actives 73% (n = 190);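 active = mean inhibition over triplicate wells above a set limit taken from the primary lipase screen, cut at about 34% in these data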;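 also: 0% = DAGLB with DMSO and 100% = wells lacking DAGLB enzyme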
* = called active by the depositor; · = not tested or not shown.

SMILES	Tn6 DDE FP	DAGLB inhibitor	PolyA inh	SKN-1 inh	Tn7 DDE FP	MT1-MMP act inh	DAGLB confirm
Cc1ccc(NC(=O)Nc2cccnc2)cc1NC(=O)Nc1cccnc1	-1	37*	-11	29	-6	1	32
CCC[C@H]1OC(=O)[C@@H]2CCCN2C(=O)[C@H]([C@H](C)Cc2ccccc2)NC(=O)[C@@H]2CCCN2C(=O)[C@@H]2CCCN2C(=O)[C@H](C(C)C)OC(=O)[C@@H]2CCCN2C(=O)[C@H](C(C)C)NC(=O)C1(C)C	1	·	·	·	3	·	·
CCCC(=O)C1=C(O)C(C(=O)OC)C(C)(C)CC1=Nc1ccc(N)cc1 (centres undefined)	4	-1	18	-6	-1	9	·
N/C(=N\C(=O)OCc1ccccc1)N(CC#CC1=CCCCC1)CC1CC1	-4	·	·	·	10	·	·
Cc1ccc(NC2=C(Cl)C(=O)OC2OC(=O)c2ccco2)cc1C (centres undefined)	0	39*	19	6	-11	0	36*
Cc1ccc(-c2csc(Nc3ccccn3)n2)cc1	3	-3	-4	26	-5	-2	·
CCCCN(CC)C(=O)c1cc2cc3ccc(OC)cc3nc2o1	-5	-7	-6	2	4	·	·
N#C/C(N=Nc1ccccc1O)=N\Nc1ccccc1O	-6	41*	14	-4	-1	-50	83*
Cc1noc(NS(=O)(=O)c2ccc(N/C=C\C(=O)c3cccs3)cc2)c1C	3	1	-5	-2	-3	1	·
CCn1nc([N+](=O)[O-])c(C(C#N)c2nc3cc(C(F)(F)F)ccc3s2)c(Cl)c1=O (centres undefined)	-6	60*	-3	-21	7	25	106*
Cc1onc(C(=O)N2CCN(C(c3ccc(Cl)cc3)c3ccc(Cl)cc3)CC2)c1[N+](=O)[O-]	-5	·	·	·	1	·	·
CN(c1ccccc1)c1ccc(/C=C(/CCC(=O)O)c2nc3ccccc3s2)cc1[N+](=O)[O-]	-8	35*	·	5	-2	4	50*
CC(=O)C1=C(O)C(=O)N(c2cc(C(C)(C)C)on2)C1c1ccc(Br)cc1 (centres undefined)	1	46*	8	-1	-3	13	42*
CCOc1ccc2c(c1)-c1c(ssc1=S)C(C)(C)N2	·	39*	4	15	·	19	35*
Cc1ccc(C)c(NC2=C(Cl)C(=O)OC2OC(=O)c2ccco2)c1 (centres undefined)	8	40*	12	13	0	-2	34
O=c1[nH]c2ccc(S(=O)(=O)N3CCCC3)cc2o1	0	·	·	·	-7	·	·
C[C@H]1[C@@H](c2ccccc2)OC(O)([C@H](Cc2ccccc2)NC(=O)OC(C)(C)C)CN1C (some centres undefined)	-6	·	·	·	-8	·	·
COC(=O)C1=C(C)OC(N)=C(C#N)C1c1ccco1 (centres undefined)	-3	-1	5	-10	-2	-7	·
CC1(C)CC(=O)C2=C(C1)c1c(ccc3ccccc13)NC2c1cc([N+](=O)[O-])cc([N+](=O)[O-])c1O (centres undefined)	-1	42*	-8	3	2	-1	39*
c1ccc(N=NC2=NN(c3ccccc3)CS2)cc1	-2	41*	·	35	-2	21	55*
CCOC(=O)[C@]12CCCC=C1N(Cc1ccc(OC)cc1)C(=O)[C@@H]2CC(=O)NCc1ccc(OC)c(OC)c1	6	·	·	·	-3	·	·
CN1/C(=C\C(=O)COC(=O)CN2C(=O)C3CC=CCC3C2=O)C(C)(C)c2ccccc21 (centres undefined)	-11	-1	-2	16	-1	6	·
COc1cccc(C(=O)Nc2cccc(C(=O)NC3=NN(c4c(Cl)cc(Cl)cc4Cl)C(=O)C3)c2)c1	-10	36*	12	9	-10	-3	17
O=[N+]([O-])c1cc([N+](=O)[O-])c2oc(-c3ccccc3)c(Br)c2c1O	·	37*	-38	2	·	-1	37*
Oc1c(Br)cc(Br)cc1/C=N/NC(=S)N[C@H]1CC2C=CC1C2 (some centres undefined)	5	35*	-43	8	-2	2	27
Cc1ccc(NC2=C(Cl)C(=O)OC2OC(=O)c2ccco2)c(C)c1 (centres undefined)	9	36*	9	-16	12	3	33
